ChEMBL document CHEMBL4411313, “Substrate-Specific Inhibition Constants for Phospholipase A2 Acting on Unique Phospholipid Substrates in Mixed Micelles and Membranes Using Lipidomics” (J Med Chem, 2019)

Assays:
[1] = target: T1, 85/88 kDa calcium-independent phospholipase A2 (Homo sapiens) (UniProt O60733); assay: (§1) Inhibition of human recombinant calcium-independent PLA2 using PAPA as substrate assessed as reduction in […] after 30 mins by HPLC-MS analysis
T1 sequence (whole entry): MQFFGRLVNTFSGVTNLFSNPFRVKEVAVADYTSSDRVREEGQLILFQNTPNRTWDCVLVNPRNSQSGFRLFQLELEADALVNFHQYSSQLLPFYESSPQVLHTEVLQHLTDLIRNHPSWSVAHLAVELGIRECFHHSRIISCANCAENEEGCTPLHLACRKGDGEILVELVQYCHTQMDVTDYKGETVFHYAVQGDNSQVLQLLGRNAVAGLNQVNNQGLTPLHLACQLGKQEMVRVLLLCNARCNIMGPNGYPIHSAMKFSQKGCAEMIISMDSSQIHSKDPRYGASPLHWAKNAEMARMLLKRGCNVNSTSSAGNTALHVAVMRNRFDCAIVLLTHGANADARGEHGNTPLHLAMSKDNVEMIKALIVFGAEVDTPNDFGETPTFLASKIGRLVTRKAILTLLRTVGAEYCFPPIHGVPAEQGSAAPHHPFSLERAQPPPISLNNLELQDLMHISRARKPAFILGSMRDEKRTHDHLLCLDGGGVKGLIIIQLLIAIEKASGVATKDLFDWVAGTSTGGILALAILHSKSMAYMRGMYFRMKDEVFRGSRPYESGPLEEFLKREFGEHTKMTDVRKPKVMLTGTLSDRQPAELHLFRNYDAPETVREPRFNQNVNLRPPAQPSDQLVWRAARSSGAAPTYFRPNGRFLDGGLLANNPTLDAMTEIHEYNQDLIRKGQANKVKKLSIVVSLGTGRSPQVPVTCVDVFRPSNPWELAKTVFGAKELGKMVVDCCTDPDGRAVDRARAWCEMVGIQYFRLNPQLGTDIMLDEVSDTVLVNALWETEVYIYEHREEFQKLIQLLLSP

[2] = target: T2, Cytosolic phospholipase A2 (Homo sapiens) (UniProt P47712); assay: Inhibition of human recombinant cPLA2 assessed as reduction in 16:0 LPC formation after 30 mins by HPLC-MS analysis
T2 sequence (whole entry): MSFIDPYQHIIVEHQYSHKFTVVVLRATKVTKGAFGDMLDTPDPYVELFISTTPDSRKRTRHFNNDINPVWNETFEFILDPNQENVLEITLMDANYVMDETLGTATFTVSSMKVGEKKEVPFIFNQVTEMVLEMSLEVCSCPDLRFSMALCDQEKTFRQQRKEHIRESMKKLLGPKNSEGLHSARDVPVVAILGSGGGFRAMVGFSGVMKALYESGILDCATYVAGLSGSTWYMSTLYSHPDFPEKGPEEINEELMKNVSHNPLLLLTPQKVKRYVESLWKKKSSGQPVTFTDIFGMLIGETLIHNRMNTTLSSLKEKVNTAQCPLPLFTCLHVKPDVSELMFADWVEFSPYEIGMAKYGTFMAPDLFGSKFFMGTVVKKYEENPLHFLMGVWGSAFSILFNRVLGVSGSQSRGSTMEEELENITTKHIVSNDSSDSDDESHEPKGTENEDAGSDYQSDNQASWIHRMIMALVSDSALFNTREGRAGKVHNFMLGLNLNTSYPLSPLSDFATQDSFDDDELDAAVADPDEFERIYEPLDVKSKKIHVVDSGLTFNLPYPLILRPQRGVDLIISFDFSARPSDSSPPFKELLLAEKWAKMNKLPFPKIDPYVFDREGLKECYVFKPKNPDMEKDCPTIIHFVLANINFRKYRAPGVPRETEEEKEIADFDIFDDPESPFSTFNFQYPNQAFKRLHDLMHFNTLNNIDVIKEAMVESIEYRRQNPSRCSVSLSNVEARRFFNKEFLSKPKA
In short: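 Human recombinant group IVA cPLA2 in mixed micelles with 97 µM PAPC plus 3 µM PI(4,5)P2 (100 µM total phospholipid) and 400 µM C12E8. Buffer was 100 mM HEPES pH 7.5, 90 µM CaCl2 and 2 mM DTT; incubation 30 min at 40 °C. 16:0 LPC was read by HILIC-MRM (positive ion) and free AA by C18 LC-MS (negative ion).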

[3] = target: Cytosolic phospholipase A2 (Homo sapiens) (UniProt P47712); assay: Inhibition of human recombinant cytosolic PLA2 using PAPA as substrate assessed as reduction in free FA formation after 30 mins in presence of equal molar mixture of PAPA/PAPC/PAPE/PAPG/PAPS/PLPC by HPLC-MS analysis
[4] = target: 85/88 kDa calcium-independent phospholipase A2 (Homo sapiens) (UniProt O60733); assay: Inhibition of human recombinant calcium-independent PLA2 using PAPS as substrate assessed as reduction in 16:0 LPS formation after 30 mins in presence of equal molar mixture of PAPA/PAPC/PAPE/PAPG/PAPS/PLPC by HPLC-MS analysis
[5] = target: T1, 85/88 kDa calcium-independent phospholipase A2 (Homo sapiens); assay: (§2) Inhibition of human recombinant calcium-independent PLA2 using PAPC as substrate assessed as reduction in 16:0 LPC formation after 30 mins by HPLC-MS analysis
In short: (§3)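 Human recombinant group VIA iPLA2 acted on 100 µM single phospholipid (PAPC or PLPC) in 400 µM C12E8 mixed micelles. Buffer was 100 mM HEPES pH 7.5, 2 mM ATP and 4 mM DTT; incubation 30 min at 40 °C. 16:0 LPC was read by HILIC-MRM in positive ion mode; free AA or LA by C18 LC-MS in negative ion mode.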

[6] = target: T3, 85/88 kDa calcium-independent phospholipase A2 (Homo sapiens, UniProt O60733); assay: as §2; in short: as §3
T3 sequence (O60733 whole entry): T1 sequence (whole entry)

[7] = target: T3, 85/88 kDa calcium-independent phospholipase A2; assay: Inhibition of human recombinant calcium-independent PLA2 using PAPC as substrate assessed as reduction in free AA formation after 30 mins by HPLC-MS analysis; in short: as §3
[8] = target: T1, 85/88 kDa calcium-independent phospholipase A2 (Homo sapiens); assay: (§4) Inhibition of human recombinant calcium-independent PLA2 using PAPC as substrate assessed as reduction in free [14C]-AA formation after 30 mins by scintillation counting
In short: (§5)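 Radioactive format: iPLA2 hydrolysed PAPC/C12E8 mixed micelles traced with 1-palmitoyl-2-(1-[14C]arachidonoyl) PC. Released [14C]-AA was measured by scintillation counting. Percent inhibition was plotted against log mole fraction or log concentration to derive X1(50) and IC50.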

[9] = target: T3, 85/88 kDa calcium-independent phospholipase A2; assay: as §4; in short: as §5
[10] = target: T3, 85/88 kDa calcium-independent phospholipase A2; assay: Inhibition of human recombinant calcium-independent PLA2 using PAPS as substrate assessed as reduction in […] after 30 mins in presence of equal molar mixture of PAPA/PAPC/PAPE/PAPG/PAPS/PLPC by HPLC-MS analysis
[11] = target: T1, 85/88 kDa calcium-independent phospholipase A2 (Homo sapiens); assay: (§6) Inhibition of human recombinant calcium-independent PLA2 using PAPE as substrate assessed as assessed as reduction in free AA formation after 30 mins in presence of equal molar mixture of PAPA/PAPC/PAPE/PAPG/PAPS/PLPC by HPLC-MS analysis
In short: (§7)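 The iPLA2 substrate was an equimolar mixture of PAPA, PAPC, PAPE, PAPG and PAPS (100 µM total) with 400 µM C12E8. Buffer was 100 mM HEPES pH 7.5, 2 mM ATP and 4 mM DTT; 30 min at 40 °C. Each 16:0 lysophospholipid was quantified in positive ion mode; free AA, common to all five substrates, in negative ion mode.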

[12] = target: T3, 85/88 kDa calcium-independent phospholipase A2; assay: as §6; in short: as §7
[13] = target: T3, 85/88 kDa calcium-independent phospholipase A2; assay: Inhibition of human recombinant calcium-independent PLA2 using PAPE as substrate assessed as reduction in […] after 30 mins in presence of equal molar mixture of PAPA/PAPC/PAPE/PAPG/PAPS/PLPC by HPLC-MS analysis
[14] = target: T3, 85/88 kDa calcium-independent phospholipase A2; assay: Inhibition of human recombinant calcium-independent PLA2 using PLPC as substrate assessed as reduction in 16:0 LPC formation after 30 mins by HPLC-MS analysis; in short: as §3
[15] = target: T3, 85/88 kDa calcium-independent phospholipase A2; assay: as §1
[16] = target: T1, 85/88 kDa calcium-independent phospholipase A2 (Homo sapiens); assay: (§8) Inhibition of human recombinant iPLA2 assessed as reduction in 16:0 LPC formation after 30 mins by HPLC-MS analysis; in short: as §3
[17] = target: T3, 85/88 kDa calcium-independent phospholipase A2; assay: as §8; in short: as §3
[18] = target: T1, 85/88 kDa calcium-independent phospholipase A2 (Homo sapiens); assay: (§9) Inhibition of human recombinant calcium-independent PLA2 using PAPG as substrate assessed as reduction in 16:0 […] formation after 30 mins in presence of equal molar mixture of PAPA/PAPC/PAPE/PAPG/PAPS/PLPC by HPLC-MS analysis
[19] = target: T3, 85/88 kDa calcium-independent phospholipase A2; assay: as §9
[20] = target: T1, 85/88 kDa calcium-independent phospholipase A2 (Homo sapiens); assay: Inhibition of human recombinant calcium-independent PLA2 using PAPA as substrate assessed as reduction in 16:0 LPA formation after 30 mins in presence of equal molar mixture of PAPA/PAPC/PAPE/PAPG/PAPS/PLPC by HPLC-MS analysis; in short: as §7
[21] = target: T1, 85/88 kDa calcium-independent phospholipase A2 (Homo sapiens); assay: Inhibition of human recombinant calcium-independent PLA2 using PAPE as substrate assessed as reduction in 16:0 LPE formation after 30 mins in presence of equal molar mixture of PAPA/PAPC/PAPE/PAPG/PAPS/PLPC by HPLC-MS analysis; in short: as §7
[22] = target: T1, 85/88 kDa calcium-independent phospholipase A2 (Homo sapiens); assay: (§10) Inhibition of human recombinant iPLA2 assessed as reduction in free FA formation after 30 mins by HPLC-MS analysis; in short: as §3
[23] = target: T3, 85/88 kDa calcium-independent phospholipase A2; assay: as §10; in short: as §3
[24] = target: T3, 85/88 kDa calcium-independent phospholipase A2; assay: Inhibition of human recombinant calcium-independent PLA2 using PLPC as substrate assessed as reduction in free LA formation after 30 mins by HPLC-MS analysis
[25] = target: T4, Secretory phospholipase A2 (Homo sapiens) (UniProt Q5R387+Q9NZK7+P14555+Q9BZM2+Q9UNK4+P39877+O15496+P04054+Q9NZ20+Q9BZM1+Q9BX93)
[26] = target: T4, Secretory phospholipase A2 (Homo sapiens); remark: listed apart in the source
[27] = target: T4, Secretory phospholipase A2 (Homo sapiens); remark: listed apart in the source

O=C1NC(=O)C(=Cc2ccc(C(=O)NC[C@@H]3C[C@@H](SC(c4ccccc4)(c4ccccc4)c4ccccc4)CN3C(=O)c3ccccc3C(=O)c3ccc(F)cc3F)cc2)S1
XI50 [1]: 0.13 nM | XI50 (mole fraction) [2]: 0.0023 | XI50 [3]: 1.8 nM | XI50 [4]: 2 nM

CCCCCCCCSCC(=O)C(F)(F)F
XI50 (mole fraction) [5]: 8e-05 | IC50 [6]: 54 nM | IC50 [7]: 49 nM | XI50 (mole fraction) [8]: 9e-05 | IC50 [9]: 48 nM | IC50 [10]: 46 nM | XI50 (mole fraction) [11]: 7e-05 | IC50 [12]: 50 nM | IC50 [13]: 63 nM | IC50 [14]: 83 nM | IC50 [15]: 160 nM | XI50 (mole fraction) [16]: 8e-05 | IC50 [17]: 55 nM | XI50 (mole fraction) [18]: 6e-05 | IC50 [19]: 48 nM | XI50 (mole fraction) [20]: 0.0002 | XI50 (mole fraction) [21]: 9e-05 | XI50 (mole fraction) [22]: 7e-05 | IC50 [23]: 48 nM | IC50 [24]: 67 nM | XI50 [4]: 0.05 nM

CCc1c(C(=O)C(N)=O)c2c(OCC(=O)O)cccc2n1Cc1ccccc1
XI50 (mole fraction) [11]: 0.0008 | XI50 (mole fraction) [18]: 0.0031 to 0.026 | XI50 [25]: 0.17 nM | XI50 [26]: 0.19 nM | XI50 [27]: 0.9 nM
